An excerpt weighted towards active compounds, which were near 3.8% of everything screened.
Kir21 block = inhibitors of mouse Kir2.1 inward-rectifier potassium channel. HEK293-Kir2.1, FluxOR thallium flux fluorescence; active compounds read low. B-score at 10 µM. hit rate 0.85% among 310,000;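 active = fluorescence ratio B-score at or below minus 3 SD of library scores, with starting-brightness B-score within 2 SD, cut at about -4.2 in these data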;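 note: channel flux triggered by added potassium and thallium sulfate stimulus; B-score of peak minus minimum fluorescence over baseline after thallium stimulus; more negative B-score means stronger Kir2.1 block with less thallium influx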
hERG protect = shields human hERG channel from block by proarrhythmic agents | Q12809 | CHO-hERG, FluxOR thallium flux, dofetilide IC70 present | activation (rescue from dofetilide block), less the hit threshold, % at 10 µM | hit rate 0.51% among 310,000 | AID 1511;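 active = activation above the mean of controls blocked by dofetilide plus 5 SD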;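 note: thallium influx through hERG after potassium depolarization seen as dye fluorescence rise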
KCNK9 inh = human KCNK9 channel inhibition; B-score at 10 µM; hit rate 1.2% among 310,000; Q9NPC2; HEK293 KCNK9, FluxOR thallium flux fluorescence; active compounds read low;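 active = ratio B-score over 3 SD below the library mean, with starting fluorescence within 5 SD of its mean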;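 note: negative B-score means less thallium flux so channel inhibition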
KCNQ1 act = potentiators or activators of human KCNQ1 potassium channel. B-score at 10 µM. CHO-K1 KCNQ1, thallium flux FluxOR fluorescence; active compounds read high. hit rate 0.35% among 310,000. P51787;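 active = fluorescence ratio B-score, a plate-corrected score, at least three library SD, with initial intensity B-score within 5 SD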
Target sequence (P51787 whole entry, looked up): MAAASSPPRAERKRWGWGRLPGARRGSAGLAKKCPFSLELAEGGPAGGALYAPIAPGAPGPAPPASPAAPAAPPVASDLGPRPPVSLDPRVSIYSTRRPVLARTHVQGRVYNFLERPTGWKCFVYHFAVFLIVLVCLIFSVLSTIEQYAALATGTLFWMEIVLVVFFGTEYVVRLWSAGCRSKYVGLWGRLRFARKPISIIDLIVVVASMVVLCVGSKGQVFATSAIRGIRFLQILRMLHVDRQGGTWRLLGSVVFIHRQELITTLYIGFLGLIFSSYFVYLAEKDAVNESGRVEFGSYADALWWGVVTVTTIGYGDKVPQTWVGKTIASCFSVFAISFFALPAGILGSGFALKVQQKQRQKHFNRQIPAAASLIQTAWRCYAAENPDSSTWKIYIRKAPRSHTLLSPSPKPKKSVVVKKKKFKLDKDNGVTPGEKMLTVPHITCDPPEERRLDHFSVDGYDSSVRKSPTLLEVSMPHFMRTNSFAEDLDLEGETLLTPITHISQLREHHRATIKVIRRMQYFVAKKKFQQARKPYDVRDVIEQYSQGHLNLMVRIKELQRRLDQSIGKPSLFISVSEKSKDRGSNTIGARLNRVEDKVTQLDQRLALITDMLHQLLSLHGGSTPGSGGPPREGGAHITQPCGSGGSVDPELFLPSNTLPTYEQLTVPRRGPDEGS
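Doses: Single concentration per compound, DMSO matched to controls | Test system: KCNQ1-transfected CHO-K1 cells | Timing: 90 min dye loading and 20 min compound exposure, both at room temperature | Measured by: Kinetic FluxOR thallium fluorescence, 10-s 1-Hz baseline, 110-s post-stimulus read | Medium: Assay buffer with matched DMSO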
KCNK3 block = human KCNK3 channel inhibition, primary screen; CHO-KCNK3 thallium flux, FluxOR fluorescence; active compounds read low; hit rate 0.84% among 340,000; B-score at 10 µM;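 active = B-score under library mean minus 4 SD, starting fluorescence ratio at most library mean plus 5 SD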;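 note: more negative B-score means stronger inhibition of thallium flux through KCNK3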
KCNQ1 block = inhibitors of human KCNQ1 potassium channel; P51787; CHO-K1 KCNQ1, FluxOR thallium flux fluorescence; active compounds read high; B-score at 10 µM; hit rate 1.3% among 310,000;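 active = compounds whose thallium flux B-score, printed positive for inhibition, exceeds three library SD while starting fluorescence stays within three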;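 note: channel opened by potassium depolarization with thallium stimulus after 20 min compound exposure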
Each line names hits and unclear results; the compound was inactive in the other large screens.

COc1cccc(C(C)NC(=O)Nc2cccc(C(F)(F)F)c2)c1 (configuration not stated)	KCNK9 inh -6.79
CN(CCNC(=O)c1c[nH]c2c1ccc1ccccc12)CCNC(=O)c1c[nH]c2c1ccc1ccccc12	none (no result: Kir21 block, hERG protect, KCNK9 inh, KCNQ1 act, KCNQ1 block)
CCN(CCO)Cc1csc2ccc(C(C)(C)C)cc12	Kir21 block -7
Fc1cccc(NC(=S)NCCCN2CCOCC2)c1	none
Cc1ccc(S(=O)(=O)NC(=S)NC2CCCCC2)cc1	hERG protect 7.5
COc1ccc(NC(C)C(=O)N/N=C/c2ccccc2OCc2cccc(Br)c2)cc1 (configuration not stated)	none
COc1ccc(-n2c(=S)[nH]c3ccccc3c2=S)cc1	KCNQ1 act 16
CCC(C(=O)Nc1ccccc1-c1ccccc1)c1ccccc1 (configuration not stated)	Kir21 block -4.9
CCOC(=O)C1(C)Oc2ccc(S(=O)(=O)CC)cc2NC1=O (configuration not stated)	none
CC(C)(C)c1ccc(OCCCC(=O)NNC(=O)c2ccccc2O)cc1	KCNQ1 block 8
CCOc1cc(/C=C2\C(=O)N(c3cccc(C(F)(F)F)c3)C(=O)c3ccccc32)ccc1O	none
CC1CCCC/C1=N/Nc1ccc([N+](=O)[O-])cc1[N+](=O)[O-] (configuration not stated)	none
O=C(Cc1c(F)cccc1Cl)Nc1ccc(S(=O)(=O)NCC2CCCO2)cc1 (configuration not stated)	none
CSCCOC(=O)C1=C(C)NC(=O)CC1c1ccccc1Cl (configuration not stated)	Kir21 block -5.5
S=c1nc(C2CCCCC2)n(-c2ccccc2)[nH]1	hERG protect 11, KCNQ1 act 40
C/C(=N\NC(=O)c1cc2ccccc2cc1O)c1ccccn1	KCNQ1 act 7
O=C(COC(=O)CCNS(=O)(=O)c1ccc2c(c1)OCCO2)NC1CCCc2ccccc21 (configuration not stated)	hERG protect 5.3
CC(C)(C)c1ccc(C(=O)NCC(=O)N/N=C/c2cccnc2)cc1	none
Cc1nn(-c2ccccn2)c2c1C(c1ccsc1)C1=C(CCCC1=O)N2 (configuration not stated)	none
CN(C(=O)CSc1nc2ccc(Br)cc2c(=O)n1Cc1ccco1)C1CCS(=O)(=O)C1 (configuration not stated)	none
Cc1cc(N2CCN(c3cccc(C)c3C)CC2)nc(-c2ccccc2)n1	KCNK9 inh -6.57
CCC(=O)N1c2ccccc2[C@@H](N(C(C)=O)c2ccccc2)C[C@H]1C	none
N#Cc1cccc(NC(=O)CN2C(=O)NC(Cc3ccccc3)C2=O)c1 (configuration not stated)	none
O=C(NCC1CC1)c1cc(-c2ccccc2)nn1CC1CC(c2cccc([N+](=O)[O-])c2)=NO1 (configuration not stated)	KCNK9 inh -8.3
COc1cc(-c2nc(C(=O)NC3CCN(Cc4ccccc4)CC3)cc3c2[nH]c2ccccc23)cc(OC)c1OC	KCNQ1 block 6
COc1ccccc1NC(=S)NCCc1c[nH]c2ccccc12	Kir21 block -6.3
Cc1cccc(N(Cc2ccccc2)C(=O)c2ccc(CS(C)(=O)=O)cc2)c1	none
CCOC(=O)C1=NN(C(=O)c2ccco2)C2(CC2)C1	none
Cc1ccc(NC(=O)COc2ccccc2C(=O)NCCN(C)C)cc1	hERG protect 6.9 (no result: KCNK3 block)
N#Cc1c(NC(=O)COC(=O)C2CC3C=CC2C3)oc(-c2ccccc2)c1-c1ccccc1 (configuration not stated)	KCNQ1 block 10
Cc1cccc(C)c1OCCCCc1c(C)n[nH]c1C	KCNK9 inh -8.03
CN(C)CCNC(=O)c1cc2c(s1)-c1ccc(Cl)cc1SC2	Kir21 block -7.8
COc1ccc(-c2cc(C(=O)OCC(=O)NC(C)C)c3ccccc3n2)cc1	Kir21 block -4.36
CCN(CC)CCCNc1ccc(-c2nnc(-c3ccc(OCC(C)C)cc3)o2)cn1	Kir21 block -6.55, KCNQ1 block 9
COc1ccc(COC(=O)c2sc3nc4n(c(=O)c3c2C)CCC4)cc1	none
COc1ccccc1NS(=O)(=O)c1cn(C)cn1	none
COc1ccc(NC(=O)C2CCCN2S(=O)(=O)c2cccc3cccnc23)cc1OC (configuration not stated)	none
Cc1ccc(Nc2nc(N3CCOCC3)c3ccccc3n2)cc1	none
O=C1c2ccccc2C(=O)N1C(CO)C(O)c1ccc([N+](=O)[O-])cc1 (configuration not stated)	none
Cc1ccc(NS(=O)(=O)c2cc(C(=O)Nc3cccc([N+](=O)[O-])c3)ccc2C)cc1	KCNK9 inh -6.8
CCOC(=O)C(C#N)C(Cc1ccccc1)c1ccco1 (configuration not stated)	Kir21 block -4.67
COc1cccc(NC(=O)c2ccccc2)c1	none (no result: Kir21 block, hERG protect, KCNK9 inh, KCNQ1 act, KCNQ1 block)
CNc1c(NS(=O)(=O)c2ccc(Cl)cc2)c(=O)oc2ccccc12	none
Cc1ccc(C2=NS(=O)(=O)N(C)C(C(=O)NCc3ccccc3)=C2)cc1	none
CCOC(=O)c1c(N)c(C#N)cn1-c1ccccc1	none
CC(=O)c1ccc(NC(=O)C(C)OC(=O)c2cccc(-n3cnnn3)c2)cc1 (configuration not stated)	none
C[C@H](CO)N1C[C@H](C)[C@@H](CN(C)S(=O)(=O)c2ccc(F)cc2)Oc2ccc(NC(=O)C3CC3)cc2C1=O	none (no result: Kir21 block, hERG protect, KCNK9 inh, KCNQ1 act, KCNQ1 block)
CC1(C)CC(=O)c2c(nn(-c3ccccc3)c2-c2ccncc2)C1	hERG protect 7.1
Cc1ccc(C(OCCN(C)C)c2cccc(C(F)(F)F)c2)cc1 (configuration not stated)	Kir21 block -5.15
Cc1cc(=O)cc(C)n1-c1ccc(F)cc1F	hERG protect 6.6
O=[N+]([O-])c1cccc(S(=O)(=O)Nc2ccc(S(=O)(=O)NCC3CCCO3)cc2)c1 (configuration not stated)	none
S=C1NC2=C(CCC/C2=C\c2ccccc2)C(c2ccccc2)N1 (configuration not stated)	none
COCCCNC(=S)N(Cc1cccnc1)Cc1ccc(OC)c(OC)c1	none
CC(C)c1nc2sc3c(=O)[nH]c(=S)[nH]c3c2c2c1CCC2	KCNQ1 act 21 (no result: KCNK3 block)
O=C(O)c1cc(S(=O)(=O)N2CCCCC2)ccc1Cl	none
COc1ccc(CN2[C@@H](CC(=O)O)c3cc(C(F)(F)F)ccc3S2(=O)=O)cc1	hERG protect 6.4
Cn1ncc([N+](=O)[O-])c1C(=O)Nc1ccc(-c2ccccc2)cc1	none
Cc1nccn1CCCNC(=O)c1nc(Cn2cc([N+](=O)[O-])cn2)no1	none
CS(=O)(=O)N(CC(=O)N1CCOCC1)c1cc(Cl)ccc1Cl	none
O=C(Nc1cc(Cl)ccc1Oc1ccccc1)c1ccccc1F	KCNQ1 block 6
COc1cccc(OC)c1CC1SC(=O)NC1=O (configuration not stated)	none
O=C(CSc1nc2cc(Cl)ccc2s1)c1cc2ccccc2o1	KCNQ1 act 21
Cc1ccc(S(=O)(=O)Cn2nnnc2CN(Cc2ccco2)Cc2cccs2)cc1	none
COc1ccc(OCC(=O)Nc2c(C(=O)N(CCN(C)C)Cc3ccco3)oc3ccccc23)cc1	none
